Laboratory results published in ChEMBL document CHEMBL2157971, “Antitumor agents 294. Novel E-ring-modified camptothecin-4β-anilino-4'-O-demethyl-epipodophyllotoxin conjugates as DNA topoisomerase I inhibitors and cytotoxic agents” (Bioorg Med Chem, 2012).
Calls of active or inactive are those of the source. The calls are words filed in the database; no cut-off is given here.

What was measured:
[1] = target: T1, DNA topoisomerase 1 (Homo sapiens) (UniProt P11387); assay: Inhibition of DNA topoisomerase 1 in human KB cells using [C14]thymidine assessed as protein-linked DNA breaks formation at 22.5 uM after 30 mins by […]; assay type: cell-based
T1 sequence (whole entry): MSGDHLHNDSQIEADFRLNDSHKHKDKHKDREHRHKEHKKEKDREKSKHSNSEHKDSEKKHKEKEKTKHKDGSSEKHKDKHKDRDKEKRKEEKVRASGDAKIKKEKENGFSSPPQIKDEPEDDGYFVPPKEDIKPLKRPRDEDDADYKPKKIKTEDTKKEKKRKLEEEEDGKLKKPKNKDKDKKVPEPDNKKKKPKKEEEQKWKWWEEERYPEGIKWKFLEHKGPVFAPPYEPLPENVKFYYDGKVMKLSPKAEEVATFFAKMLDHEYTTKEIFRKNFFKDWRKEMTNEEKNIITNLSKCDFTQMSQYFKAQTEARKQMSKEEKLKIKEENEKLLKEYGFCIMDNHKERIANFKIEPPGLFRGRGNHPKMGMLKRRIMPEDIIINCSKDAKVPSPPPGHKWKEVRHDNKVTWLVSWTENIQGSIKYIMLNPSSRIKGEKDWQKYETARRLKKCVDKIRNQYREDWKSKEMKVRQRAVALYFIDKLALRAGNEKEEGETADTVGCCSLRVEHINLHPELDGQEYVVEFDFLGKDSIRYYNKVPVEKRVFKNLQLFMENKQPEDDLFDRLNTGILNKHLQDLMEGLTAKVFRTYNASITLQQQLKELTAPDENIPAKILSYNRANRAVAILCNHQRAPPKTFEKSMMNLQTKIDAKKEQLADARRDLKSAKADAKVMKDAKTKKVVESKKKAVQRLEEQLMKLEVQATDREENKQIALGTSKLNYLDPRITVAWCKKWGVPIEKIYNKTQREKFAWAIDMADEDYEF
Method in brief: (§1)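 KB cells labeled with [14C]thymidine for 24 h, then treated with compound (2.5 or 22.5 µM) at 37 °C. Protein-linked DNA breaks quantified by potassium-SDS co-precipitation.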

[2] = Resistance ratio of IC50 for human camptothecin-resistant KBCPT100 cells to IC50 for human KB cells; assay type: functional
Method in brief: (§2)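 KB, etoposide-resistant KB/7D (kept in 7 µM etoposide), CPT-resistant KB CPT 100 (kept in 100 nM CPT) and revertant KB CPT 100rev cells, all grown in RPMI 1640 with 10% FBS. Log-phase cells seeded at 5000 cells/mL and exposed to a range of drug concentrations for 72 h. Growth read by […] blue dye assay; IC50 = 50% growth inhibition. Resistance ratio = KBCPT100 IC50 over KB IC50.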

[3] = target: T1, DNA topoisomerase 1 (Homo sapiens); assay: Inhibition of recombinant DNA topoisomerase1-mediated topo1-linked DNA relegation activity at 25 uM after 30 mins by […]
Method in brief: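 Suicide topo I cleavage complex pre-formed on radiolabeled oligoduplex. Religation started by adding 5 pmol of 13-mer ON6 with compound present, at 37 °C. 25-mer religation product resolved on 20% urea/polyacrylamide gel and quantified by phosphorimager.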

[4] = Antiproliferative activity against human VP16-resistant KB-7d cells overexpressing MRP after 72 hrs by […] blue dye assay; assay type: functional, cell-based; conditions: KB7D; method in brief: as §2
[5] = Antiproliferative activity against human camptothecin-resistant KBCPT100 cells after 72 hrs by […] blue dye assay; assay type: functional, cell-based; conditions: KBCPT100, 72 h; method in brief: as §2
[6] = Antiproliferative activity against human partially revertant camptothecin-resistant KBCPT100 cells after 72 hrs by […] blue dye assay; assay type: functional, cell-based; conditions: KBCPT100, 72 h; method in brief: as §2
KB [7] = assay: Antiproliferative activity against human KB cells after 72 hrs by […] blue dye assay; assay type: functional, cell-based; method in brief: as §2
[8] = Inhibition of DNA topoisomerase 2-mediated relegation activity at 250 uM after 30 mins by agarose gel electrophoresis
[9] = Inhibition of DNA topoisomerase 2-mediated [alpha32P]dCTP-labelled pBR322 cleavage up to 25 uM after 30 mins by agarose gel electrophoresis
[10] = target: T1, DNA topoisomerase 1 (Homo sapiens); assay: Inhibition of recombinant DNA topoismerase1-mediated cleavage activity at 25 uM after 15 mins by […]
Method in brief: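 32P-labeled ON5/ON4 oligoduplex (50 fmol) incubated with purified recombinant topoisomerase I (220 fmol) ± compound (25 µM) at 37 °C for 15 min. Stopped with SDS (0.5% final), then proteinase K digestion (1 mg/mL final). Cleavage products resolved on 20% denaturing urea/polyacrylamide gel.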

KB [11] = assay: Ratio of VP16 IC50 to compound IC50 for human KB cells; assay type: functional
[12] = target: T1, DNA topoisomerase 1 (Homo sapiens); assay: Inhibition of DNA topoisomerase 1 in human KB cells using [C14]thymidine assessed as protein-linked DNA breaks formation at 2.5 uM after 30 mins by […]; assay type: cell-based; method in brief: as §1

| Structure (SMILES) | fold change (FC) [1] | Ratio IC50 [2] | inhibition [3] | IC50 [4] | IC50 [5] | IC50 [6] | IC50 (KB [7]) | inhibition [8] | inhibition [9] | inhibition [10] | Ratio IC50 (KB [11]) | inhibition [12] |
| --- | --- | --- | --- | --- | --- | --- | --- | --- | --- | --- | --- | --- |
| CC[C@@](O)(C(=O)NC(C)C)c1cc2n(c(=O)c1CO)Cc1c-2nc2ccccc2c1/C=N\c1ccccc1N[C@@H]1c2cc3c(cc2[C@@H](c2cc(OC)c(O)c(OC)c2)[C@H]2C(=O)OC[C@@H]21)OCO3 | 7 | 2.8 | Active | 0.061 µM | 0.206 µM | 0.141 µM | 0.06 µM | Active | inactive | inactive | 8 |  |
| CC[C@@]1(O)C(=O)OCc2c1cc1n(c2=O)Cc2c-1nc1ccccc1c2/C=N\c1ccc(N[C@@H]2c3cc4c(cc3[C@@H](c3cc(OC)c(O)c(OC)c3)[C@H]3C(=O)OC[C@@H]32)OCO4)cc1 |  | 2.8 | Active | 0.0375 µM | 0.095 µM | 0.044 µM | 0.0245 µM | Active | inactive | inactive |  | Active |
| CC[C@@]1(O)C(=O)OCc2c1cc1n(c2=O)Cc2c-1nc1ccccc1c2/C=N\c1ccccc1N[C@@H]1c2cc3c(cc2[C@@H](c2cc(OC)c(O)c(OC)c2)[C@H]2C(=O)OC[C@@H]21)OCO3 |  | 2.8 | Active | 0.07 µM | 0.112 µM | 0.07 µM | 0.037 µM | Active | inactive | inactive |  | Active |
| CC[C@@]1(O)C(=O)OCc2c1cc1n(c2=O)Cc2cc3ccccc3nc2-1 [CAMPTOTHECIN] |  | 48 |  | 0.0068 µM | 0.423 µM | 0.024 µM | 0.0088 µM |  |  |  |  |  |
| COc1cc([C@@H]2c3cc4c(cc3[C@@H](O[C@@H]3O[C@@H]5CO[C@@H](C)O[C@H]5[C@H](O)[C@H]3O)[C@H]3COC(=O)[C@H]23)OCO4)cc(OC)c1O [ETOPOSIDE] |  |  |  | 55 µM | 0.336 µM | 0.374 µM | 0.475 µM |  |  |  |  |  |
| CC[C@@](O)(C(=O)NC(C)C)c1cc2n(c(=O)c1CO)Cc1c-2nc2ccccc2c1/C=N\c1ccc(N[C@@H]2c3cc4c(cc3[C@@H](c3cc(OC)c(O)c(OC)c3)[C@H]3C(=O)OC[C@@H]32)OCO4)cc1 |  | 2.8 | Active | 0.05 µM | 0.12 µM | 0.057 µM | 0.0425 µM | Active | inactive | inactive | 10 | Active |
